Legend:
Type in all cases: functional
Mus musculus [1] = experiment: Sedation caused by oral administration was estimated using rotarod (RR) assay.
Summary of the method: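 Mouse rotorod test for sedation, oral dosing, generally at a minimum of three doses with N = 6 animals per dose group.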

Mus musculus [2] = species on record: Mus musculus; experiment: Ratio of rotarod to Straub-tail activity, which indicates the dose exhibiting muscle relaxant activity versus that producing sedation.
Summary of the method: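 Ratio of rotorod ED50 (po) to Straub tail ED50 (po), both measured in mice with oral dosing. Indicates separation between the muscle-relaxant dose and the sedating dose.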

Mus musculus [3] = experiment: (§1) Percent effect profile muscle relaxation at 100 mg/kg by intraperitoneal administration in mouse using Straub-tail (ST) assay; conditions: ip
Summary of the method: (§2)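 Mouse morphine-induced Straub tail assay, scoring inhibition of sacro-coccygeus dorsalis contraction. Single ip dose of 100 mg/kg; percent effect reported. Compounds above 50% inhibition were then tested orally.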

Mus musculus [4] = experiment: Effective dose required for muscle relaxation by oral administration in mouse using Straub-tail (ST) assay.
Summary of the method: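 Mouse morphine-induced Straub tail assay, scoring inhibition of sacro-coccygeus dorsalis contraction. Dosed ip or po, generally at a minimum of three doses with N = 6 animals per dose group.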

Rattus norvegicus [5] = experiment: Antiinflammatory activity in cells by Carrageenan pleurisy assay by oral administration at 20 mg/kg.
Summary of the method: (§3)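 Rat carrageenan pleurisy, 3 h. Single oral dose of 20 mg/kg, with separate read-outs for pleural cell counts and edema as percent inhibition. Each compound tested two or three times; average variation approximately 10%.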

Rattus norvegicus [6] = experiment: Antiinflammatory activity in edema by Carrageenan pleurisy assay by oral administration at 20 mg/kg.; summary of the method: as §3
Rattus norvegicus [7] = experiment: Percent inhibition for analgesic activity by trypsin-induced hyperalgesia assay at 20 mg/kg by oral administration in rats.
Summary of the method: (§4)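 Rat trypsin-induced hyperalgesia (mild analgesia). Percent inhibition at a single oral dose of 20 mg/kg. Each compound tested two or three times; average variation approximately 5%.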

Mus musculus [8] = experiment: as §1; conditions: ip; summary of the method: as §2; remark: listed apart in the source
Rattus norvegicus [9] = experiment: Percent inhibition for analgesic activity by trypsin-induced hyperalgesia assay at 20 mg/kg by oral administration in rats; summary of the method: as §4
Rattus norvegicus [10] = experiment: Effective dose required for analgesic activity by trypsin-induced hyperalgesia assay at 20 mg/kg by oral administration in rats
Summary of the method: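 Rat trypsin-induced hyperalgesia (mild analgesia) with oral dosing. ED50 reported in mg/kg po. Each compound tested two or three times; average variation approximately 5%.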

| SMILES | ED50 (Mus musculus [1]) [mg/kg] | Ratio (Mus musculus [2]) | inhibition in vivo at 100 mg/kg (Mus musculus [3]) [%] | ED50 (Mus musculus [4]) [mg/kg] | inhibition in vivo at 20 mg/kg (Rattus norvegicus [5]) [%] | inhibition in vivo at 20 mg/kg (Rattus norvegicus [6]) [%] | inhibition in vivo at 20 mg/kg (Rattus norvegicus [7]) [%] | inhibition in vivo at 100 mg/kg (Mus musculus [8]) [%] | inhibition in vivo at 20 mg/kg (Rattus norvegicus [9]) [%] | ED50 (Rattus norvegicus [10]) [mg/kg] | ED50 (Mus musculus [3]) [mg/kg] |
| --- | --- | --- | --- | --- | --- | --- | --- | --- | --- | --- | --- |
| Cc1cccc2c1CC/C2=C\C(=O)NC1CC1 | 64 | 1.6 | 100 | 40 | 15 | 7 | – | – | – | – | – |
| O=C(/C=C1\CCc2cc(F)cc(F)c21)NC1CC1 | 81 | 1.4 | – | 69 | – | – | 13 | 100 | – | – | – |
| Cc1cccc2c1/C(=C/C(N)=O)CC2 | 56 | 0.7 | – | 82 | – | – | – | 100 | 12 | – | – |
| O=C(/C=C1\CCc2c1ccc(F)c2F)NC1CC1 | – | – | 100 | 62 | 27 | 27 | 11 | – | – | – | – |
| O=C(/C=C1\CCc2c(F)ccc(F)c21)NC1CC1 | 2 | 0.03 | – | 59 | – | – | 2 | 100 | – | – | – |
| CN(C)C(=O)/C=C1\CCc2c(F)cc(F)cc21 | 100 | 2 | – | 50 | – | – | – | 100 | 75 | – | – |
| O=C(/C=C1\CCc2cc(F)ccc21)NC1CC1 | 193 | 2.4 | 100 | 81 | – | – | – | – | – | – | – |
| O=C(/C=C1\CCc2c(F)cc(F)cc21)NCCO | – | – | 83 | 100 | – | – | – | – | 27 | – | – |
| NC(=O)/C=C1\CCc2c1ccc(F)c2F | 50 | 1.1 | – | 45 | 77 | 82 | 41 | 100 | – | – | – |
| CCNC(=O)/C=C1\CCc2ccc(F)cc21 | 136 | 1.9 | – | 70 | 45 | 63 | 40 | 100 | – | – | – |
| COc1ccc2c(c1)/C(=C/C(N)=O)CC2 | – | – | 0 | – | 1 | 3 | – | – | – | – | – |
| CC(C)NC(=O)/C=C1\CCc2ccc(F)cc21 | > 100 | – | – | 96 | 45 | 71 | 83 | 100 | – | 9 | – |
| O=C(/C=C1/CCc2ccc(Cl)cc21)NC1CC1 | – | – | 0 | – | – | – | – | – | – | – | – |
| NC(=O)CC1CCc2c(F)cc(F)cc21 (stereo not drawn) | – | – | 50 | – | – | – | – | – | 11 | – | – |
| CNC(=O)/C=C1\CCc2cc(F)cc(F)c21 | – | – | – | – | – | – | – | 33 | 33 | – | – |
| NC(=O)/C=C1\CCc2cc(F)ccc21 | > 100 | >~2 | 100 | 56 | 54 | 42 | – | – | – | – | – |
| NC(=O)/C=C1/CCc2ccc(F)cc21 | 92 | 1.4 | – | 64 | – | – | – | 100 | 24 | – | – |
| Cc1cccc2c1/C(=C/C(=O)NC1CC1)CC2 | – | – | – | – | – | – | – | 17 | 24 | – | – |
| O=C(/C=C1\CCc2ccc(F)cc21)NC1CCC1 | – | – | 100 | > 100 | 4 | 0 | – | – | 17 | – | – |
| O=C(/C=C1\CCc2c(Cl)cccc21)NC1CC1 | 66 | 1.1 | – | 58 | 28 | 45 | – | 100 | – | – | – |
| N#Cc1ccc2c(c1)/C(=C/C(N)=O)CC2 | – | – | – | – | – | – | 21 | – | – | – | 33 |

Source: ChEMBL document CHEMBL1144887, “Indanylidenes. 1. Design and synthesis of (E)-2-(4,6-difluoro-1-indanylidene)acetamide, a potent, centrally acting muscle relaxant with antiinflammatory and analgesic activity” (J Med Chem, 2003)
